Assay results from different studies.
Each line is one published result; the experiments were not run side by side.
Target: Fibroblast growth factor receptor 4 (FGFR4, Homo sapiens, UniProt P22455)

Compound	test	setting	remaining binding [%]
CN([C@@H]1CCc2c(CC(=O)O)c3cc(S(C)(=O)=O)ccc3n2C1)S(=O)(=O)c1ccc(F)cc1	cell-free assay, competition with immobilised ligand	1 µM	99
Cc1cnc(Nc2ccc(C(=O)N3CCC(N4CCCC4)CC3)cc2)nc1-c1cc2ccccc2s1	binding, competition with immobilised ligand	1 µM	76
F[C@@H]1CCN(c2nccc(-c3cnn4ncccc34)n2)C1	binding	1 µM	100
CCN1CCN(Cc2ccc(C(=O)Nc3ccc(C)c(Oc4ccc5c(c4)CC(=O)N5)c3)cc2C(F)(F)F)CC1	binding, competition with immobilised ligand	1 µM	100
CN(CCCC(F)(F)F)c1nccc(-c2cnn3ncccc23)n1	binding	1 µM	96
N#CC1(c2ccccn2)CCN(Cc2cc(C(=O)N3CCCC3)c(=O)n3ccccc23)CC1	cell-free assay, competition with immobilised ligand	1 µM	90
C[C@@H](c1ccc(-n2cnc3c(N)ncnc32)cc1)N1CCc2nn(C)c(Cc3ccccc3)c2C1=O	binding, competition with immobilised ligand	0.1 µM	97
CN(C(=O)c1ccccc1)c1cc(N(C)c2ccc3c(c2)CCc2ccc(C(=O)NCCN4CCOCC4)cc2C3=O)ccc1F	cell-free assay, competition with immobilised ligand	1 µM	100
O=C(Nc1c[nH]nc1C(=O)NC1CCNCC1)c1cc(F)cc(F)c1	binding, competition with immobilised ligand	1 µM	100
COc1cnc(Nc2cccc(S(N)(=O)=O)c2)nc1N1CCN(c2ccccc2)C(=O)C1	binding, competition with immobilised ligand	1 µM	100
C=CC(=O)N1CCC(C(=O)NCC(=O)N2CCN(c3nc(-c4cnc(N)nc4C(F)F)nc(N4CCOCC4)n3)CC2)CC1	binding, competition with immobilised ligand	1 µM	100
CN(c1ccnc(CNc2nc(Nc3ccc4c(c3)CC(=O)N4)ncc2C(F)(F)F)n1)S(C)(=O)=O	cell-free assay, competition with immobilised ligand	1 µM	83
CN(C)c1ncc(F)c(-c2cnn3ncccc23)n1	binding	1 µM	100
CCc1ccccc1C(=O)Nc1n[nH]c2c(C)c(F)c(C3C(C#N)=C(C)N(C)C(C)=C3C#N)cc12	cell-free assay, competition with immobilised ligand	1 µM	100
COc1ccnn2ncc(-c3ccnc(N(C)C)n3)c12	binding	1 µM	100
O=C(NCCCN1CCOCC1)c1ccc(Nc2nccc(-c3cc4ccccc4s3)n2)cc1	binding, competition with immobilised ligand	1 µM	91
N[C@H]1CCN(c2nccc(-c3cnn4ncccc34)n2)C1	binding	1 µM	100
O=C(c1ccc(Nc2ncc(Cl)c(-c3cc4ccccc4s3)n2)cc1)N1CCC(N2CCCC2)CC1	binding, competition with immobilised ligand	1 µM	77
CN(c1nccc(-c2cnn3ncccc23)n1)C1CC1	binding	1 µM	99
O=C(Nc1ccc(Oc2ccc(F)cc2)cc1)N1CCc2ncccc2[C@H]1c1ccc(F)cc1	cell-free assay, competition with immobilised ligand	1 µM	95
C[C@H]1CCN(c2nccc(-c3cnn4ncccc34)n2)C1	binding	1 µM	76
Cc1c(C(=O)O)cc(-c2ccc(C3CCNCC3)cc2)c2ccc(-c3ccc(C(F)(F)F)cc3)cc12	cell-free assay, competition with immobilised ligand	1 µM	100
